Measurements as given in ChEMBL document CHEMBL1142148, “Antibiotic susceptibility profile of bifidobacteria as affected by oxgall, acid, and hydrogen peroxide stress” (2007).

Columns and labels:
Bifidobacterium longum [1] = experiment: Antimicrobial activity against 60 min 1 M HCl-stressed Bifidobacterium longum ATCC 15707 after 18 hrs; assay type: functional
Summary of the method: (§1)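 Mid-log MRS culture pelleted and resuspended in MRS broth brought to pH 2.0 with 1 M HCl, held anaerobically at 37°C for 60 min, then subcultured in MRS (pH 6.5) for 24 h anaerobically before MIC testing by broth microdilution (as for unstressed cells). Table footnote gives 18 h anaerobic regrowth after the stress. MIC is the median of four repetitions.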

Bifidobacterium breve [2] = experiment: Antimicrobial activity against Bifidobacterium breve R0070; assay type: functional
Summary of the method: (§2)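 Broth microdilution in MRS plus 0.05% L-cysteine-HCl. Mid-log culture adjusted to OD650 0.1, giving about 2.5 × 10^4 to 5.0 × 10^4 CFU/well, then added to twofold serial dilutions of agent. Plates incubated anaerobically at 37°C for 18 h and read at OD650. MIC is the lowest concentration matching the uninoculated blank OD, taken as the median of four repeats.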

[3] = system: Bifidobacterium thermophilum; experiment: Antimicrobial activity against Bifidobacterium thermophilum ATCC 25866; assay type: functional; summary of the method: as §2
Bifidobacterium longum [4] = experiment: Antimicrobial activity against 90 mins oxgall-stressed Bifidobacterium longum R0175 after 18 hrs; assay type: functional
Summary of the method: (§3)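 Cells pelleted from mid-log MRS culture and resuspended in MRS (initial pH 6.5) with 0.3% (wt/vol) oxgall for 90 min anaerobically at 37°C. They were then regrown in MRS pH 6.5 for 24 h (footnote: 18 h) anaerobically and tested for MIC by the same broth microdilution assay. Median of four repetitions.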

[5] = system: Bifidobacterium pseudolongum; experiment: Antimicrobial activity against 90 mins oxgall-stressed Bifidobacterium pseudolongum ATCC 25562 after 18 hrs; assay type: functional; summary of the method: as §3
Bifidobacterium breve [6] = experiment: Antimicrobial activity against 90 mins oxgall-stressed Bifidobacterium breve R0070 after 18 hrs; assay type: functional; summary of the method: as §3
Bifidobacterium longum [7] = experiment: Antimicrobial activity against Bifidobacterium longum P/N 601377; assay type: functional; summary of the method: as §2
Bifidobacterium longum [8] = experiment: Antimicrobial activity against Bifidobacterium longum R0175; assay type: functional; summary of the method: as §2
Bifidobacterium animalis [9] = experiment: Antimicrobial activity against 90 mins hydrogen peroxide-stressed Bifidobacterium animalis ATCC 27536 after 18 hrs; assay type: functional
Summary of the method: (§4)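 Stress applied for 90 min at 37°C under anaerobic conditions, using MRS (initial pH 6.5) containing H2O2 at each strain's own inhibitory concentration. The H2O2 level was set beforehand by microplate tolerance testing. Challenged cells were regrown in MRS for 24 h (footnote: 18 h) before MIC testing by broth microdilution. Median of four repetitions.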

Bifidobacterium bifidum [10] = experiment: Antimicrobial activity against 90 mins oxgall-stressed Bifidobacterium bifidum BB12 after 18 hrs; assay type: functional; summary of the method: as §3
Bifidobacterium bifidum [11] = experiment: Antimicrobial activity against 60 min 1 M HCl-stressed Bifidobacterium bifidum R0071 after 18 hrs; assay type: functional; summary of the method: as §1
Bifidobacterium animalis [12] = experiment: Antimicrobial activity against Bifidobacterium animalis ATCC 27536; assay type: functional; summary of the method: as §2
Bifidobacterium bifidum [13] = experiment: Antimicrobial activity against 90 mins hydrogen peroxide-stressed Bifidobacterium bifidum R0071 after 18 hrs; assay type: functional; summary of the method: as §4
[14] = system: Bifidobacterium thermophilum; experiment: Antimicrobial activity against 90 mins oxgall-stressed Bifidobacterium thermophilum ATCC 25866 after 18 hrs; assay type: functional; summary of the method: as §3
Bifidobacterium longum [15] = experiment: Antimicrobial activity against Bifidobacterium longum ATCC 15707; assay type: functional; summary of the method: as §2
[16] = system: Bifidobacterium pseudolongum; experiment: Antimicrobial activity against 60 min 1 M HCl-stressed Bifidobacterium pseudolongum ATCC 25562 after 18 hrs; assay type: functional; summary of the method: as §1
[17] = Antimicrobial activity against 90 mins oxgall-stressed Bifidobacterium infantis ATCC 15697 after 18 hrs; assay type: functional, Bifidobacterium longum subsp. infantis; conditions: Bifidobacterium longum; summary of the method: as §3
Bifidobacterium bifidum [18] = experiment: Antimicrobial activity against Bifidobacterium bifidum R0071; assay type: functional; summary of the method: as §2
Bifidobacterium breve [19] = experiment: Antimicrobial activity against 60 min 1 M HCl-stressed Bifidobacterium breve ATCC 15700 after 18 hrs; assay type: functional; summary of the method: as §1
Bifidobacterium longum [20] = experiment: Antimicrobial activity against 90 mins oxgall-stressed Bifidobacterium longum ATCC 15707 after 18 hrs; assay type: functional; summary of the method: as §3
Bifidobacterium longum [21] = experiment: Antimicrobial activity against 60 min 1 M HCl-stressed Bifidobacterium longum P/N 601377 after 18 hrs; assay type: functional; summary of the method: as §1
Bifidobacterium bifidum [22] = experiment: Antimicrobial activity against 90 mins hydrogen peroxide-stressed Bifidobacterium bifidum BB12 after 18 hrs; assay type: functional; summary of the method: as §4
Bifidobacterium longum [23] = experiment: Antimicrobial activity against 90 mins hydrogen peroxide-stressed Bifidobacterium longum P/N 601377 after 18 hrs; assay type: functional; summary of the method: as §4
[24] = Antimicrobial activity against Bifidobacterium infantis ATCC 15697; assay type: functional, Bifidobacterium longum subsp. infantis; conditions: Bifidobacterium longum; summary of the method: as §2
Bifidobacterium bifidum [25] = experiment: Antimicrobial activity against 60 min 1 M HCl-stressed Bifidobacterium bifidum BB12 after 18 hrs; assay type: functional; summary of the method: as §1
Bifidobacterium longum [26] = experiment: Antimicrobial activity against 90 mins hydrogen peroxide-stressed Bifidobacterium longum ATCC 15707 after 18 hrs; assay type: functional; summary of the method: as §4
Bifidobacterium bifidum [27] = experiment: Antimicrobial activity against Bifidobacterium bifidum BB12; assay type: functional; summary of the method: as §2
Bifidobacterium longum [28] = experiment: Antimicrobial activity against 90 mins hydrogen peroxide-stressed Bifidobacterium longum R0175 after 18 hrs; assay type: functional; summary of the method: as §4
Bifidobacterium animalis [29] = experiment: Antimicrobial activity against 90 mins oxgall-stressed Bifidobacterium animalis ATCC 27536 after 18 hrs; assay type: functional; summary of the method: as §3
Bifidobacterium breve [30] = experiment: Antimicrobial activity against 90 mins hydrogen peroxide-stressed Bifidobacterium breve R0070 after 18 hrs; assay type: functional; summary of the method: as §4
[31] = Antimicrobial activity against 60 min 1 M HCl-stressed Bifidobacterium infantis ATCC 15697 after 18 hrs; assay type: functional, Bifidobacterium longum subsp. infantis; conditions: Bifidobacterium longum; summary of the method: as §1
[32] = system: Bifidobacterium pseudolongum; experiment: Antimicrobial activity against Bifidobacterium pseudolongum ATCC 25562; assay type: functional; summary of the method: as §2
[33] = system: Bifidobacterium thermophilum; experiment: Antimicrobial activity against 90 mins hydrogen peroxide-stressed Bifidobacterium thermophilum ATCC 25866 after 18 hrs; assay type: functional; summary of the method: as §4
Bifidobacterium breve [34] = experiment: Antimicrobial activity against 90 mins hydrogen peroxide-stressed Bifidobacterium breve ATCC 15700 after 18 hrs; assay type: functional; summary of the method: as §4
Bifidobacterium breve [35] = experiment: Antimicrobial activity against 90 mins oxgall-stressed Bifidobacterium breve ATCC 15700 after 18 hrs; assay type: functional; summary of the method: as §3
Bifidobacterium longum [36] = experiment: Antimicrobial activity against 90 mins oxgall-stressed Bifidobacterium longum ATCC 15708 after 18 hrs; assay type: functional; summary of the method: as §3
[37] = system: Bifidobacterium thermophilum; experiment: Antimicrobial activity against 60 min 1 M HCl-stressed Bifidobacterium thermophilum ATCC 25866 after 18 hrs; assay type: functional; summary of the method: as §1
Bifidobacterium longum [38] = experiment: Antimicrobial activity against Bifidobacterium longum ATCC 15708; assay type: functional; summary of the method: as §2
Bifidobacterium longum [39] = experiment: Antimicrobial activity against 90 mins oxgall-stressed Bifidobacterium longum P/N 601377 after 18 hrs; assay type: functional; summary of the method: as §3
Bifidobacterium bifidum [40] = experiment: Antimicrobial activity against Bifidobacterium bifidum ATCC 15696; assay type: functional; summary of the method: as §2
Bifidobacterium breve [41] = experiment: Antimicrobial activity against Bifidobacterium breve ATCC 15700; assay type: functional; summary of the method: as §2
Bifidobacterium animalis [42] = experiment: Antimicrobial activity against 60 min 1 M HCl-stressed Bifidobacterium animalis ATCC 27536 after 18 hrs; assay type: functional; summary of the method: as §1
Bifidobacterium bifidum [43] = experiment: Antimicrobial activity against 90 mins oxgall-stressed Bifidobacterium bifidum ATCC 15696 after 18 hrs; assay type: functional; summary of the method: as §3
Bifidobacterium bifidum [44] = experiment: Antimicrobial activity against 90 mins oxgall-stressed Bifidobacterium bifidum R0071 after 18 hrs; assay type: functional; summary of the method: as §3
Bifidobacterium longum [45] = experiment: Antimicrobial activity against 90 mins hydrogen peroxide-stressed Bifidobacterium longum ATCC 15708 after 18 hrs; assay type: functional; summary of the method: as §4
Bifidobacterium longum [46] = experiment: Antimicrobial activity against 60 min 1 M HCl-stressed Bifidobacterium longum R0175 after 18 hrs; assay type: functional; summary of the method: as §1
Bifidobacterium breve [47] = experiment: Antimicrobial activity against 60 min 1 M HCl-stressed Bifidobacterium breve R0070 after 18 hrs; assay type: functional; summary of the method: as §1

Measured: MIC

CN[C@@H]1[C@H](O[C@H]2[C@H](O[C@H]3[C@H](O)[C@@H](O)[C@H](N=C(N)N)[C@@H](O)[C@@H]3N=C(N)N)O[C@@H](C)[C@]2(O)C=O)O[C@@H](CO)[C@H](O)[C@H]1O [STREPTOMYCIN]
125 µg/mL: Bifidobacterium longum [4] | Bifidobacterium breve [6] | Bifidobacterium longum [7] | Bifidobacterium breve [19] | Bifidobacterium longum [23] | Bifidobacterium bifidum [25] | Bifidobacterium animalis [29] | Bifidobacterium longum [39] | Bifidobacterium animalis [42] | Bifidobacterium bifidum [44] | Bifidobacterium breve [47]
1.9 µg/mL: Bifidobacterium bifidum [43]
31.2 µg/mL: Bifidobacterium longum [46]
62.5 µg/mL: Bifidobacterium longum [8] | Bifidobacterium longum [20] | Bifidobacterium longum [21] | Bifidobacterium longum [26]
500 µg/mL: Bifidobacterium bifidum [10] | [33] | Bifidobacterium breve [34] | Bifidobacterium longum [45]
15.6 µg/mL: Bifidobacterium breve [2]
250 µg/mL: all other assays above
